Experimental data collected from several papers.
Target: Mitogen-activated protein kinase kinase kinase kinase 1 (MAP4K1, Homo sapiens, UniProt Q92918)

C#Cc1cc(-c2cc(Nc3nc(N[C@@H](C)c4ccc(F)cn4)ncc3Cl)n[nH]2)ccc1C=O
inhibition (enzyme activity, inhibitor; 0.2 µM): 47.8%

CCCCC(=O)Nc1ccc(-c2ccc3ncn(CCC)c(=O)c3c2)cn1
remaining binding (binding, competition with immobilised ligand; 0.5 µM): 100%

COc1ccc2oc(-c3ccc4nc(N)oc4c3)c/c(=N\c3ccccc3NC(=O)CCN)c2c1
remaining binding (binding; 1 µM): 109%

CN1CCN(C(=O)c2ccc(NC(=O)Nc3ccc(N(C)c4ccnc(Nc5ccc(CS(C)(=O)=O)cc5)n4)cc3)cc2)CC1
remaining binding (binding, competition with immobilised ligand; 1 µM): 2.6%

C=CC(=O)N1CCC[C@@H](n2nc(-c3ccc(Oc4ccccc4)cc3)c3c(N)ncnc32)C1
inhibition (enzyme activity, inhibitor; 1 µM): 10%

CC(C)S(=O)(=O)c1ccc2nccc(Nc3ccc4sc(C5CCCC5)nc4c3)c2c1
activity vs control (enzyme activity, inhibitor; 1 µM): 102%

C[C@H]1CC[C@H](n2c3cnccc3c3cnc(Nc4ccc5c(n4)CCN(C(=O)CO)C5)nc32)CC1
remaining binding (binding, competition with immobilised ligand; 1 µM): 66%

CO[C@@H]1[C@H](N(C)C(=O)c2ccccc2)C[C@H]2O[C@]1(C)n1c3ccccc3c3c4c(c5c6ccccc6n2c5c31)C(=O)NC4
inhibition (enzyme activity, inhibitor; 1 µM): 80%
